Only some compounds are listed: those with a hit (about 11% of all), similar ones and a draw of the others.
D1 allo mod – D1 dopamine receptor (human) allosteric modulation; AID 641; HEK293 D1, CRE-luciferase, dopamine EC30 potentiation; actives deviate in either direction; 5.9% of 58,000 active; P21728; B-score at 10 µM;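 active means luminescence count or its row- and column-corrected plate score outside the 99.7% band of the plate's sample wells, on either side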
S1P3 agonist – activates the human S1P3 receptor; 0.1% of 60,000 active; S1P3 NFAT-BLA reporter cells, agonism, FRET ratio; relative to 1 µM S1P, basal subtracted; Q99500; AID 373; activation, % at 4.5 µM;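 active means activation above the screen-wide mean plus 3 SD, cut at about 4.5% in these data, passing the limit was not always enough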
Target sequence (Q99500 whole entry, looked up): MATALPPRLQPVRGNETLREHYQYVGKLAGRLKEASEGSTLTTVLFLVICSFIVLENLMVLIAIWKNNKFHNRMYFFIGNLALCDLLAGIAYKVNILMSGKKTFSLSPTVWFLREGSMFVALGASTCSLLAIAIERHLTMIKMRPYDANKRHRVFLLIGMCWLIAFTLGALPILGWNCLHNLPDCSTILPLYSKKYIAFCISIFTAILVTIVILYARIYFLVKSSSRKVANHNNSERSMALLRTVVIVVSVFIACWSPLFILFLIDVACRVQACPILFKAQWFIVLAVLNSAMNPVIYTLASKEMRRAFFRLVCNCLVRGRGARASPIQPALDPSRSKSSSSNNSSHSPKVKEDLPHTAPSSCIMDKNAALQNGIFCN
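material = human S1P3 NFAT-BLA reporter CHO cells | schedule = 4 h compound at 37 °C, 2 h substrate at RT | measured by = fluorescent BLA substrate, ex 405 nm, em 460/535 nm ratio | controls = 1 µM S1P reference | replication = primary once, confirmation triplicate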
S1P1 ag-PAM – agonists and agonism potentiators of human S1P1 receptor; S1P1 CRE-bla cells, forskolin, beta-lactamase FRET, potentiator mode; S1P1 agonist co-added at EC20, 2 nM; 100% = saturating reference agonist, 0% = basal; 0.57% of 56,000 active; P21453; activation, % at 9.5 µM;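 active means activation above a cutoff set at the mean activation of all tested compounds plus 3 SD, cut at about 54% in these data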;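 further: forskolin at 4 µM as EC80 and the EC20 agonist is SEW2871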
M1 antag – M1 muscarinic receptor (rat) antagonism; CHO-M1 cells, Fluo-4 calcium, ACh EC80 antagonist mode; hits give low values; 3.4% of 64,000 active; P08482; B-score at 10 µM;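 active means calcium fluorescence response, raw or row-and-column corrected B-score, differing from the plate sample mean either way at a set confidence level, mostly lower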
M1 ag – agonists of M1 muscarinic receptor; CHO-M1 cells, Fluo-4 calcium fluorescence, agonist mode; hits give high values; B-score at 10 µM; 3% of 64,000 active; AID 626;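 active means fluorescence rise, raw or as B-score row- and column-corrected plate score, outside the 99.7% band of its plate's samples, either direction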
D1 mod confirm – confirmation of human D1 dopamine receptor allosteric modulators; 88% of 2,200 active; HEK293 D1 CRE-luciferase, dopamine EC30 potentiation; hits give high values; shares compounds with D1 allo mod; luminescence at 10 µM;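 active means luminescence in either of two replicates above the same-plate mean plus 3 SD of the low-dose dopamine control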
D1 no dopamine – activates D1 CRE-luciferase signal without dopamine present. AID 646. shares compounds with D1 allo mod. 0.8% of 1,900 active. HEK293 D1 CRE-luciferase, luminescence, no dopamine; hits give high values. luminescence at 10 µM; in the data active means luminescence above about 3900
Isoprot counter – isoproterenol response counter-screen activity for D1 modulators | shares compounds with D1 allo mod | HEK293 D1 CRE-luciferase, isoproterenol EC30 counter-screen; hits give high values | luminescence at 10 µM | 63% of 2,200 active | AID 647;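 active means luminescence in either replicate above plate mean of wells with a partly effective reference agonist dose plus 3 SD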;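 further: isoproterenol raises cAMP through native beta-adrenoceptor Gs so signal bypasses D1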
Of the large screens only hits and unclear results are named; the others gave an inactive call (follow-up assays come after a bar, where shown).

c1ccc2c(c1)nc(NC1CCCCC1)c1nncn12	D1 allo mod 14 | D1 mod confirm 9836 | D1 no dopamine inactive | Isoprot counter 3160
O=C(O)Cn1nc(C(F)(F)F)c2c1CCC2	none
CCOc1ccc(C2C(C#N)=C(N)SC(N)=C2C#N)c(OCC)c1	none
C#CC(C)(CC)NC(=O)Cn1nnc(-c2ccc(S(C)(=O)=O)cc2)n1 (centres undefined)	none
Cc1cc(C)n2nc(SC3CCCCN(C(=O)c4ccc(F)cc4)C3=O)nc2n1 (centres undefined)	none
CC(C#N)On1c(SC(C)C#N)nc2ccccc2c1=O (centres undefined)	D1 allo mod 4.2 | D1 mod confirm 11488 | Isoprot counter inactive
Cc1cc(C(=O)CSc2nnc(-c3ccccc3)n2C)c(C)n1C	none (no result: D1 allo mod)
Cn1c(NC(=O)C(C)(C)Oc2ccc(Cl)cc2)cc(=O)n(C)c1=O	none
c1ccc2c(c1)nc(NCC1CCCO1)c1nnnn12 (centres undefined)	D1 allo mod 2.9 | D1 mod confirm 9992 | D1 no dopamine inactive | Isoprot counter inactive
CS(=O)(=O)c1nc(-c2ccccc2)cc(C(F)(F)F)n1	D1 allo mod 4.09 (no result: S1P3 agonist, S1P1 ag-PAM) | D1 mod confirm 6308 | Isoprot counter inactive
Nc1ccc(CN2CCN(c3ccc4ccccc4n3)CC2)cc1	none
O=S(=O)(Nc1nc2ccccc2nc1NCc1ccco1)c1cccs1	D1 allo mod 8.4 | D1 mod confirm 15532 | D1 no dopamine inactive | Isoprot counter 3728
COc1ccc(-c2cc(C(F)F)n3ncc(C(=O)N4CCSCC4)c3n2)cc1	D1 allo mod 5.2 (no result: S1P1 ag-PAM) | D1 mod confirm 8908 | D1 no dopamine inactive | Isoprot counter 4756
Cn1cccc1C(=S)N=P(C1CCCCC1)(N1CCOCC1)N1CCOCC1	none
Cn1c(=O)n(Cc2ccc(F)cc2)c(=O)c2c1nc1n2CCCN1Cc1ccccc1	none
O=C(c1nc2nc(-c3ccc(Cl)cc3)cc(C(F)(F)F)n2n1)N1CCOCC1	D1 allo mod 2.9 | D1 mod confirm 8024 | D1 no dopamine inactive | Isoprot counter 3152
CCOC(=O)CNC(=O)CSc1ncnc2c1cnn2-c1ccc(Cl)cc1	none
O=c1[nH]c2sc3c(c2c(=O)n1Cc1ccccc1)CCC3	none (no result: D1 allo mod)
N#Cc1cc2c(=O)n3ccccc3nc2n(Cc2cccnc2)c1=N	none (no result: S1P3 agonist, S1P1 ag-PAM)
COc1ccc(-c2cc(C(=O)N3CCCCC3)no2)cc1OC	D1 allo mod 9.48 | D1 mod confirm 14812 | Isoprot counter 3656
O=C(NCCc1ccc(Cl)cc1)C1CCN(C(=O)c2sccc2-n2cccc2)CC1	none
CCC(C)n1c(SCC(=O)NC(=O)Nc2ccc3c(c2)OCCO3)nc2ccccc2c1=O (centres undefined)	none
CC(C)Cn1c(SCC#N)nc2ccccc2c1=O	D1 allo mod 8.6 (no result: S1P3 agonist, S1P1 ag-PAM, M1 antag, M1 ag) | D1 mod confirm 15244 | D1 no dopamine inactive | Isoprot counter 4324
O=c1ccn(Cc2ccccc2)c(=O)n1Cc1ccccc1	D1 allo mod 2.93 (no result: S1P1 ag-PAM) | D1 mod confirm 12736 | D1 no dopamine inactive | Isoprot counter 3316
COC(=O)CN(c1ccccc1F)S(=O)(=O)c1ccccc1	none
Cc1cc(C(=O)Nc2ccc(C(=O)O)cc2)c(-c2ccccc2)o1	D1 allo mod 2.5 | D1 mod confirm 7724 | D1 no dopamine inactive | Isoprot counter 3056
O=c1cc(CSc2nnc(COc3ccccc3Cl)o2)nc2sccn12	none
O=C(O)COc1ccc(-c2nnn(CC(=O)O)n2)cc1	none (no result: S1P1 ag-PAM)
N#CCSc1nc(-c2ccccc2)cs1	none
COc1cc(OC)cc(C(C)=O)c1	D1 allo mod 8.5 | D1 mod confirm 24876 | D1 no dopamine inactive | Isoprot counter 4388
